Reference: ChEMBL document CHEMBL3612019, “Revisiting 1,3,4-Oxadiazol-2-ones: Utilization in the Development of ABHD6 Inhibitors” (Bioorg Med Chem, 2015)
pIC50: −log10 of the molar value. The source made the active and inactive calls. No cut-off for these calls is given here.

Key:
[1] = target: T1, Fatty-acid amide hydrolase 1 (Mus musculus) (UniProt O08914); test: Inhibition of FAAH in mouse whole brain membranes at 10 uM incubated for 1 hr by TAMRA-FP probe based competitive activity-based protein profiling assay; type: cell membranes; settings: Membrane
T1 sequence (whole entry): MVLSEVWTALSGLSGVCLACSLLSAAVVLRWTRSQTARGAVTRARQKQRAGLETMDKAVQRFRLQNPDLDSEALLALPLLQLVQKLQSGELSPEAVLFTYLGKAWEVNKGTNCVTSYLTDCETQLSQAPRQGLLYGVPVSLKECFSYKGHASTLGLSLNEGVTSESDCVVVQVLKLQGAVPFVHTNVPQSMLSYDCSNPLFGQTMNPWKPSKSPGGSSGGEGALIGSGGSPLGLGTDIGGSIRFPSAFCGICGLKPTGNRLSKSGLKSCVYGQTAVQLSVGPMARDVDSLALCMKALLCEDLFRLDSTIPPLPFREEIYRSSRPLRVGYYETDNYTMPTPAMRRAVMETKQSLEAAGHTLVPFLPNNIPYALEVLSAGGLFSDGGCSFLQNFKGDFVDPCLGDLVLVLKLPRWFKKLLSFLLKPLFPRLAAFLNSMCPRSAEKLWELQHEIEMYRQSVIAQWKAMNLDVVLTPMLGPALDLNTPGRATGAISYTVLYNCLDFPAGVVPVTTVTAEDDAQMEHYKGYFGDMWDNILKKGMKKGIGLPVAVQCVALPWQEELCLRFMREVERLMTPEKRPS
Summary of the method: (§1)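 Competitive ABPP on mouse brain membranes (100 µg) treated 1 h with DMSO or inhibitor. TAMRA-FP labelling then ran 1 h at RT (final probe 2 µM). Reaction was quenched with gel loading buffer and proteins resolved by 10% SDS–PAGE for fluorescent band read-out. WWL70 located the ABHD6 band. Gels are representative of two experiments.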

[2] = target: T2, Monoacylglycerol lipase ABHD6 (Mus musculus) (UniProt Q8R2Y0); test: Inhibition of ABHD6 in mouse whole brain membranes at 1 uM incubated for 1 hr by TAMRA-FP probe based competitive activity-based protein profiling assay; type: cell membranes; settings: Membrane; summary of the method: as §1
T2 sequence (whole entry): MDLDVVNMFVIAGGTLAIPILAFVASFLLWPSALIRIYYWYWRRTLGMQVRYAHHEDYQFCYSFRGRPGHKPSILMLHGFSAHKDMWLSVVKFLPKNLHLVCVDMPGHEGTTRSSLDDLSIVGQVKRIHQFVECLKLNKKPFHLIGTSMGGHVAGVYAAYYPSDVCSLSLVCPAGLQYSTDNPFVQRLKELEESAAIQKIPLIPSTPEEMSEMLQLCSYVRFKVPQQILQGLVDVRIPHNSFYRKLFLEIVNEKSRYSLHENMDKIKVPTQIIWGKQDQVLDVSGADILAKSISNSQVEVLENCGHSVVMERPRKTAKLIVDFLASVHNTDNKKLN

[3] = target: T3, Lysophosphatidylserine lipase ABHD12 (Mus musculus) (UniProt Q99LR1); test: Inhibition of ABHD12 in mouse whole brain membranes at 32.5 uM incubated for 1 hr by TAMRA-FP probe based competitive activity-based protein profiling assay; type: cell membranes; settings: Membrane; summary of the method: as §1
T3 sequence (whole entry): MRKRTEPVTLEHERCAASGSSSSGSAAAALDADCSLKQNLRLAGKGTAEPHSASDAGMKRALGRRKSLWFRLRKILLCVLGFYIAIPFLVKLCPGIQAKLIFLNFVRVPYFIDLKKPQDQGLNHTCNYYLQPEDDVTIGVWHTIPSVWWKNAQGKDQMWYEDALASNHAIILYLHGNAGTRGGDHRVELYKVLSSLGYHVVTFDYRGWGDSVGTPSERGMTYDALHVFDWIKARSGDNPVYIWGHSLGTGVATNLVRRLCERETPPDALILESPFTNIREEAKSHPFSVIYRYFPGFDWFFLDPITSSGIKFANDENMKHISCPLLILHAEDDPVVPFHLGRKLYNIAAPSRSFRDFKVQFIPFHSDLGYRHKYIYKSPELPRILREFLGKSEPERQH

[4] = target: Cannabinoid receptor 1 (Rattus norvegicus) (UniProt P20272); test: Antagonist activity at CB1R in rat cerebellar membranes assessed as inhibition of HU210-induced response at 10 uM by [35S]GTPgammaS binding assay; type: functional, cell membranes; settings: Cerebellum, Membrane
Chain of Cannabinoid receptor 1 (Rattus norvegicus) (P20272 whole entry): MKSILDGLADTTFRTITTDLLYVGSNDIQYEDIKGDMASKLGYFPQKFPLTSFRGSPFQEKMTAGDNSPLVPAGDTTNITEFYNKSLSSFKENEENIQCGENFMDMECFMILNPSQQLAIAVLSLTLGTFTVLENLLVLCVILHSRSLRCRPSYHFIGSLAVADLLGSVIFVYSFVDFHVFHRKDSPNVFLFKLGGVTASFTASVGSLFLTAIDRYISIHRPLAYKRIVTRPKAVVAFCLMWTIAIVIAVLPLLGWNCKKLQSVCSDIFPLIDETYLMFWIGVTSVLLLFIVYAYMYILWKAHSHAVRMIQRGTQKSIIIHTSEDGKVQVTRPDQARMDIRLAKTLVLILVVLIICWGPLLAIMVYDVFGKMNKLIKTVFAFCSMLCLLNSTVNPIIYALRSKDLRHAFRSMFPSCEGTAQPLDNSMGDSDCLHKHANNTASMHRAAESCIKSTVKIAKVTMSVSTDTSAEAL
Summary of the method: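 Rat cerebellar membranes, [35S]GTPγS binding. Agonist activity is read as % of basal binding. Antagonist activity is read as % of the HU210-evoked response. Compound tested at 10 µM. Values are mean (range), n = 2.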

[5] = target: T4, Monoacylglycerol lipase ABHD6 (Homo sapiens, UniProt Q9BV23); test: Inhibition of human ABHD6 expressed in HEK293 cells at 1 uM pre-incubated for 10 mins before 2-AG substrate addition followed by rapid 40 fold compound dilution measured after 30 mins by HPLC method; type: cell-based
T4 sequence (Q9BV23 whole entry): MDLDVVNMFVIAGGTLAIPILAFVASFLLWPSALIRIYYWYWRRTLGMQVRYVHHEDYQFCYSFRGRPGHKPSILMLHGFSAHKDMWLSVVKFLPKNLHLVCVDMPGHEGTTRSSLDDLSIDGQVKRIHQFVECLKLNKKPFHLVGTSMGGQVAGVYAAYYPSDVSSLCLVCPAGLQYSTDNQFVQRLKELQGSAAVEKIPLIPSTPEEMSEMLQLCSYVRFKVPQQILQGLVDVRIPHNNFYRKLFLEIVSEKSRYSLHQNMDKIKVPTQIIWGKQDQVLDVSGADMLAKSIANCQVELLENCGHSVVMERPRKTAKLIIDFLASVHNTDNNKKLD

[6] = target: Cannabinoid receptor 2 (Homo sapiens) (UniProt P34972); test: Agonist activity at human CB2R expressed in CHO cell membranes at 10 uM by [35S]GTPgammaS binding assay; type: functional
Chain of Cannabinoid receptor 2 (Homo sapiens) (P34972 whole entry): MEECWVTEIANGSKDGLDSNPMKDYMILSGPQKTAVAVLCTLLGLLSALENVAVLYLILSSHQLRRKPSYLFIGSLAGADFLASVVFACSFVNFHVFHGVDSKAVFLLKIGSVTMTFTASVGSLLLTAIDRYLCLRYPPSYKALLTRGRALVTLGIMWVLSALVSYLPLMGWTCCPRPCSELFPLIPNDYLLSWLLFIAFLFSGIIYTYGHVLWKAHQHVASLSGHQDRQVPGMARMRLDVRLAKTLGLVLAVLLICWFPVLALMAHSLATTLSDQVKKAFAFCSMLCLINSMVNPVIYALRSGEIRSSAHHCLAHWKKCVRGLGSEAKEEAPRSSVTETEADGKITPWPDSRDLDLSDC

[7] = target: T2, Monoacylglycerol lipase ABHD6 (Mus musculus); test: Inhibition of ABHD6 in mouse whole brain membranes at 10 uM incubated for 1 hr by TAMRA-FP probe based competitive activity-based protein profiling assay; type: cell membranes; settings: Membrane; summary of the method: as §1
[8] = target: T4, Monoacylglycerol lipase ABHD6; test: Inhibition of human ABHD6 expressed in HEK293 cells at 1 uM pre-incubated for 10 mins before 2-AG substrate addition followed by rapid 40 fold compound dilution measured after 90 mins by HPLC method; type: cell-based
[9] = target: T5, Monoglyceride lipase (Mus musculus) (UniProt O35678); test: Inhibition of MAGL in mouse whole brain membranes at 32.5 uM incubated for 1 hr by TAMRA-FP probe based competitive activity-based protein profiling assay; type: cell membranes; settings: Membrane; summary of the method: as §1
T5 sequence (whole entry): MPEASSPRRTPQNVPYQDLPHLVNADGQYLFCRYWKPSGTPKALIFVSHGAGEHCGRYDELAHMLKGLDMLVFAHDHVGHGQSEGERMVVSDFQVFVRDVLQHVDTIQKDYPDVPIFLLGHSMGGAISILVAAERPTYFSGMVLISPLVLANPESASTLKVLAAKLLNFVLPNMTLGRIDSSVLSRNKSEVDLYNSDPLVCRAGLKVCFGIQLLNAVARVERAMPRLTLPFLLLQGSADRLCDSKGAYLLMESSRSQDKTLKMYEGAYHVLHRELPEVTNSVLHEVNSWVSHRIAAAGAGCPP

[10] = target: T4, Monoacylglycerol lipase ABHD6; test: Inhibition of human ABHD6 expressed in HEK293 cells at 1 uM pre-incubated for 10 mins before 2-AG substrate addition followed by rapid 40 fold compound dilution measured after 10 mins by HPLC method; type: cell-based

Row | Structure (SMILES) | inhibition [1] | inhibition [2] | inhibition [3] | % of HU210 response [4] | pIC50 [5] | Activity [6] | inhibition [7] | pIC50 [8] | inhibition [9] | pIC50 [10]
1 | Nc1cccc(Cn2nc(Oc3ccccc3)oc2=O)c1 | Active | Active | – | – | – | – | – | – | – | –
2 | COc1nn(Cc2cccc(N)c2)c(=O)o1 | inactive | – | Active | 104% | 5.42 | 107% | Active | 5.48 | Active | 5.39
